This experiment is described as follows: Inhibition of beta-hematin formation assessed as Ferriprotoporphyrin IX biomineralisation after 24 hrs. The class given is functional. In outline:
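Hemin (0.5 mg/ml in DMSO) was mixed with 0.5 M sodium acetate pH 4.4 and compound, then incubated for 24 h at 37 °C. The pellet was washed with DMSO to remove unreacted hemin and dissolved in 0.1 N NaOH, with A405 read. Percent inhibition was taken versus solvent control, and IC50 by curve fitting.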

A word on the IC50: it is the concentration at which inhibition is half-maximal. Regarding `C=C[C@H]1CN2CC[C@H]1C[C@H]2[C@H](O)c1ccnc2ccc(OC)cc12` [QUININE], the IC50 worked out at 324 µM.

Values taken from ChEMBL document CHEMBL2021854, “2-Aminopyrimidine based 4-aminoquinoline anti-plasmodial agents. Synthesis, biological activity, structure-activity relationship and mode of action studies” (Eur J Med Chem, 2012).
